From PubChem
The list is not random: actives were taken first. Their share in the collection is about 3.5%.
MrgX1 PAM: human MrgX1 positive allosteric modulation, primary screen; MrgX1-HEK293, Fluo-4 calcium flux, FDSS; active compounds read high; B-score at 10 µM; actives 0.63% (n = 310,000); AID 588675;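 active = plate-corrected calcium response at least 3 library SD above typical, normal starting fluorescence, not activating the receptor alone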;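 also: compound read alongside a low EC10 to EC30 dose of BAM8-22 agonist; peak minus trough fluorescence over baseline measured at the second addition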
Target sequence (Q96LB2 whole entry, looked up): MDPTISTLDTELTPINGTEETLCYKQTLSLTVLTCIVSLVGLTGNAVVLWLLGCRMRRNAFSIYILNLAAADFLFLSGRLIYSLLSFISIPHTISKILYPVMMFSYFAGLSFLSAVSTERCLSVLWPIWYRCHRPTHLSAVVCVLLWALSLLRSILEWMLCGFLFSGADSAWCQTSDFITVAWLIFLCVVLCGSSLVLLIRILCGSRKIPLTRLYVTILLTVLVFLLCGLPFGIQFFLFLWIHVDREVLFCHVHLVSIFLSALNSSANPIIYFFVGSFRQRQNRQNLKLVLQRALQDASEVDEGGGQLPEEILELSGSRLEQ
MrgX1 ag: human MrgX1 receptor agonism, primary screen; actives 0.44% (n = 310,000); B-score at 10 µM; Q96LB2; MrgX1-HEK293 cells, Fluo-4 calcium fluorescence, agonist mode; active compounds read high; AID 588627;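 active = calcium response B-score plate-corrected fluorescence ratio at least 3 library SD, with starting fluorescence B-score inside 5 SD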
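times = overnight plating, then 30 min 37 °C plus 30 min room-temperature dye loading | assay system = stable human MrgX1 HEK293 cell line | input = fifteen thousand cells per well | signal = kinetic calcium dye fluorescence, Fluo-4 NW | dosing = compound delivered in addition one of three | read-out = B-scored fluorescence response ratio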
RGS4 block: inhibitors of human RGS4 | HEK293 M3R/RGS4 inducible, Fluo-4 calcium flux; active compounds read high; triggered by carbachol at its EC20 | P49798 | actives 0.45% (n = 310,000) | B-score at 10 µM | AID 463165;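 active = B-score, a plate-corrected calcium signal, over three deviations above library mean, with baseline fluorescence within five deviations of library mean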;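 also: RGS4 expression induced by doxycycline in cells with stable M3 receptor; B-score is computed from the integrated fluorescence ratio over baseline after carbachol; higher B-score means a larger calcium signal and so more RGS4 inhibition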
Target sequence (P49798 whole entry, looked up): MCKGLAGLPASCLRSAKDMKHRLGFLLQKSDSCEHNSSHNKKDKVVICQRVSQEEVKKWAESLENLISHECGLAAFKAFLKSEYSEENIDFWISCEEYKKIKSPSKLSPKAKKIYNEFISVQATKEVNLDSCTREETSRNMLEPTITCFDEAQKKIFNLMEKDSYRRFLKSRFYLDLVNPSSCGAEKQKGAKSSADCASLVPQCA
MrgX1 antag: antagonists of human MrgX1 receptor. B-score at 10 µM. actives 1.3% (n = 310,000). Q96LB2. MRGX1-HEK293 calcium flux, Fluo-4, BAM8-22 antagonism; active compounds read low;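 active = calcium-response B-score plate-corrected more than 3 library SD below zero, starting fluorescence within 5 deviations, no agonist response on first addition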;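 also: peak minus trough fluorescence over baseline after final BAM8-22 challenge near maximal dose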
RGS4 pot: potentiators or activators of RGS4. HEK293 M3R/inducible RGS4, carbachol calcium flux Fluo4; active compounds read low. B-score at 10 µM. AID 463111. actives 0.92% (n = 310,000);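 active = B-score of the integrated calcium signal more than 4 SD below the library mean, with starting fluorescence not abnormally high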;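 also: negative B-score means reduced calcium response which marks RGS4 activation or potentiation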
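Assay system: HEK293 FlpIn-TREx cells, stable M3R, doxycycline-inducible RGS4 / Probe or stimulus: carbachol, ECmax concentration / Times: overnight RGS4 induction, 30 min dye load 37 °C, 20 min compound RT / Signal: kinetic calcium fluorescence imaging with Fluo4-AM dye, 2 µM / Measure: Agonist-evoked peak-minus-minimum fluorescence over baseline, integrated ratio, B score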
Active calls of the source: *; i = inactive; . = not tested or not shown.

SMILES	MrgX1 PAM	MrgX1 ag	RGS4 block	MrgX1 antag	RGS4 pot
Cc1nnc(SC(=O)N2c3ccccc3Sc3ccccc32)s1	i	i	i	i	-7*
C=CCSc1nc(Oc2ccccc2)c2sccc2n1	i	i	i	i	i
COc1ccc(-n2c(-c3ccc(Cl)cc3)c[n+]3c2CCc2ccccc2-3)cc1	i	i	i	i	i
O=C(/C=C/c1ccco1)NC(=S)Nc1ccccc1	13*	i	i	i	i
CN(C)/C=C(\C#N)c1nc2ccccc2[nH]1	i	i	i	i	i
COc1cccc(CN(C)C(=O)c2cc(-c3cccs3)nc3ccccc23)c1	i	i	i	i	-9.1*
O=C1OC[C@H](Cc2ccc3c(c2)OCO3)/C1=C\c1ccc2c(c1)OCO2	i	i	i	-4.6*	i
COc1ccc(-c2csc(Nc3ccccn3)n2)cc1OC	i	i	i	i	i
N#CC1=C(N)SC(N)=C(C#N)C1CCC1CCCCC1	i	i	i	-8.8*	i
CCOC(=O)/C(Sc1nc(-c2ccccc2)cc(-c2ccccc2)c1C#N)=C(\C)O	i	i	i	i	i
CCNc1nc(NCC)n2c(SCC(=O)Nc3ccccc3C(F)(F)F)nnc2n1	i	i	i	i	i
CCc1nc(SCC(=O)N2CCCCCC2)c2c(=O)n(C)c(=O)n(C)c2n1	i	i	i	i	-7.7*
Cc1cccc(C)c1-n1c(C)cc(/C=N\Nc2ccc([N+](=O)[O-])cn2)c1C	i	i	i	-5*	i
COc1ccccc1-c1coc2cc(O)cc(O)c2c1=O	i	34*	i	i	i
CN(C)CCCN1c2ccccc2Sc2ccc(C(F)(F)F)cc21	i	i	i	i	-8.3*
Cc1ccc(C(=O)NC2(O)C(=O)c3ccccc3C2=O)cc1C	i	i	i	i	i
FC(F)(F)c1cc(C(F)(F)F)c2ccc(N3CCN(c4ccc(Cl)cc4)CC3)nc2n1	i	i	i	i	i
COc1cccc(/C=N/n2c(-c3n[nH]c4c3CCC4)n[nH]c2=S)c1OC	i	i	i	i	-7.3*
CC(C)C(=O)Nc1cccc(C(=O)NCc2ccc3c(c2)OCO3)c1	i	i	i	i	i
CCN(Cc1ccccc1)C(=O)c1cc(-c2ccc(OC)c(OC)c2)nc2ccccc12	i	i	i	i	-9.2*
Cc1cc(Br)ccc1S(=O)(=O)NCc1ccccc1	i	i	i	i	i
N#C/C(=C\c1cccs1)C(=O)Nc1ccccn1	i	i	i	-4.9*	i
CCN(CC)C(=O)CN(c1cc2c(cc1OC)oc1ccccc12)S(=O)(=O)c1ccccc1	i	i	.	-9.1*	.
Cc1cc(C)c(S(=O)(=O)Nc2ccc(O)cc2)c(C)c1	i	i	i	i	i
COc1ccc(/C=C/C(=O)C2CC2)cc1COc1c(C)cccc1C	i	i	i	i	-8.5*
SMILES	MrgX1 PAM	MrgX1 ag	RGS4 block	MrgX1 antag	RGS4 pot
CCOC(=O)c1cc(C#N)c(Oc2ccc(F)cc2)nc1-c1ccccc1	i	i	i	i	i
N=c1c2c(-c3ccccc3)c(-c3ccccc3)n(Cc3ccco3)c2ncn1CCCn1ccnc1	i	i	i	i	i
COCC(C)NC(=S)Nc1ccccc1[N+](=O)[O-] (stereo not drawn)	i	i	i	i	i
COc1ccccc1/C=N/OCC(=O)NCc1ccc2c(c1)OCO2	i	i	i	i	i
CN(C)c1ccnc(N(Cc2ccccc2)Cc2ccccc2)c1C#N	i	i	i	i	-11*
O=C(c1ccccc1)N1CCN(c2ncccn2)CC1	i	i	i	i	i
N#C/C(=C\c1cccs1)C(=O)Nc1nccs1	i	44*	i	i	i
O=C(/C=C/c1ccccc1)CC(O)(c1ccccc1)C(F)(F)C(F)F (stereo not drawn)	i	i	i	i	-8.9*
COc1ccc(/C=N/Nc2ncnc3sc(C)c(C)c23)cc1	12*	i	i	i	i
O=C(NC(=O)c1ccc(F)cc1F)Nc1ccc(Cl)cc1	i	i	i	i	i
CCOC(=O)c1c(C)[nH]c(C(=O)OCc2ccccc2)c1C	i	i	i	i	i
Cc1ccccc1N/N=C/c1c(C)nc2ccccn12	8.5*	i	i	i	i
CCOC(=O)N1CCC(=NNc2ccnc3cc(Cl)ccc23)CC1	i	i	i	i	i
CC(C)C(=O)N1CCN(c2ccccc2NC(=S)NC(=O)Cc2ccccc2)CC1	i	i	i	i	i
Cc1ccc(-c2cc(-c3ccccc3)nc(N/N=C/c3cccnc3)n2)cc1	i	i	i	i	i
CCOC(=O)C1CCCN(C(=O)c2ccc(-c3ccc([N+](=O)[O-])cc3)o2)C1 (stereo not drawn)	i	i	i	i	-9*
CCOC(=O)c1ccc2ncc(C(=O)OCC)c(Nc3ccc(N4CCOCC4)cc3)c2c1	i	i	i	i	-7.5*
CCCNC(=O)Nc1ccc(C(F)(F)F)cc1	i	i	i	i	i
CCCC[C@@H]1C[C@H]1[C@@H](NC(=O)c1ccccc1)c1ccccc1C(F)(F)F	i	i	i	i	i
Cc1ccc2nc(N(CCCN(C)C)C(=O)c3ccc(S(=O)(=O)N4CCc5ccccc5C4)cc3)sc2c1	i	i	i	i	-7.8*
COc1ccc(S(=O)(=O)NCc2ccc(F)cc2)cc1OC	i	i	i	i	i
O=C(c1ccccc1)N1CCN(Cc2ccccc2)CC1	i	i	i	i	i
